Source: ChEMBL document CHEMBL4334552, “Discovery of BMS-986260, a Potent, Selective, and Orally Bioavailable TGFβR1 Inhibitor as an Immuno-oncology Agent” (ACS Med Chem Lett, 2020)
pIC50, pKi: −log10 of the molar value. Calls of active or inactive are those of the source. The calls are words filed in the database; no cut-off is given here.

What was measured:
[1] = molecular target: TGF-beta receptor type-2 (Homo sapiens, UniProt P37173); assay: Inhibition of wild type His-tagged TGFBR2 kinase domain (unknown origin) incubated for 1 hr by HTRF analysis
[2] = Half life in human liver microsomes in presence of NADPH; assay type: ADME, Microsome
[3] = Protein binding in human serum assessed as unbound fraction; assay type: ADME, cell-free
[4] = Protein binding in dog serum assessed as unbound fraction; assay type: ADME, cell-free, Canis lupus familiaris
[5] = Protein binding in mouse serum assessed as unbound fraction; assay type: ADME, cell-free
[6] = Metabolic stability of compound in mouse liver microsomes assessed as compound remaining; assay type: ADME, Microsome
[7] = molecular target: T1, TGF-beta receptor type-1 (Homo sapiens, UniProt P36897); assay: Inhibition of TGFbetaR1 in anti-CD3/anti-CD28/IL-2/TGFbeta -stimulated human Treg cells assessed as downregulation of FOXP3 expression incubated for 5 days by flow cytometry analysis
T1 sequence (P36897 whole entry): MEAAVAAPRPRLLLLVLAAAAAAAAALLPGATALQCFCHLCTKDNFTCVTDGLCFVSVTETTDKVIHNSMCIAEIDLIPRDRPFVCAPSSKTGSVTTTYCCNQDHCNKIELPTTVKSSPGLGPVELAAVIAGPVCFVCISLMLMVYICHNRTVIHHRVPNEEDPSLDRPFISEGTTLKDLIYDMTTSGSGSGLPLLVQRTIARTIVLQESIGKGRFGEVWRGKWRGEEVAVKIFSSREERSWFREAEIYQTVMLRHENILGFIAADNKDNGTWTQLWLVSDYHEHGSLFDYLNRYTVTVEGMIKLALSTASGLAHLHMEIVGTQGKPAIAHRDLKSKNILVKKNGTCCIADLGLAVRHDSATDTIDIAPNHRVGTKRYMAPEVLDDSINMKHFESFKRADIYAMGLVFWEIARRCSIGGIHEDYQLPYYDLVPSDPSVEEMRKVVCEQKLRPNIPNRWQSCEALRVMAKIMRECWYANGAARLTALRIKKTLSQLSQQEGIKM

[8] = Half life in rat liver microsomes in presence of NADPH; assay type: ADME, Microsome
[9] = Half life in mouse liver microsomes in presence of UGT/UDPGA; assay type: ADME, Microsome
[10] = Half life in rat liver microsomes in presence of UGT/UDPGA; assay type: ADME, Microsome
[11] = Half life in human liver microsomes in presence of UGT/UDPGA; assay type: ADME, Microsome
[12] = Half life in rat hepatocytes; assay type: ADME, cell-based, Hepatocyte
[13] = Half life in human hepatocytes; assay type: ADME, cell-based, Hepatocyte
[14] = molecular target: T2, Cytochrome P450 1A2 (Homo sapiens, UniProt P05177); assay: Inhibition of recombinant CYP1A2 (unknown origin); assay type: ADME
T2 sequence (P05177 whole entry): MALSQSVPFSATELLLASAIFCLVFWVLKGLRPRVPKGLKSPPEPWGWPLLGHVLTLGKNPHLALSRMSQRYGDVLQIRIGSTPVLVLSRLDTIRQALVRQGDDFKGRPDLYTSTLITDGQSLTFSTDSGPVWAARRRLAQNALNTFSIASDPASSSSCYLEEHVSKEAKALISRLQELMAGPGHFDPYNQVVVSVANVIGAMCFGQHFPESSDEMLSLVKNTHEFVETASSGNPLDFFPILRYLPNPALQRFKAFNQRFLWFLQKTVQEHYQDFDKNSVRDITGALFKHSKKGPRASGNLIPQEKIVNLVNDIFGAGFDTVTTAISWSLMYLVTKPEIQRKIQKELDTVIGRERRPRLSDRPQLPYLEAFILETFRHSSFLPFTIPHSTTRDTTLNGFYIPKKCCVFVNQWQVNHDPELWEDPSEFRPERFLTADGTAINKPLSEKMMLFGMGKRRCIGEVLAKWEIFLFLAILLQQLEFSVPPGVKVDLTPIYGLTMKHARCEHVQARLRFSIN

[15] = Total AUC in Sprague Dawley rat at 5 mg/kg, iv; assay type: ADME, organism-based; parameters: dose 5 mg/kg, route intravenous, time AUCmax; conditions: in vivo
In short: (§1)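 Male Sprague–Dawley rats (n = 3) received a PEG400 solution iv at 5 mg/kg and po at 10 mg/kg.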

[16] = Half life in Sprague Dawley rat at 5 mg/kg, iv; assay type: ADME, organism-based; conditions: in vivo
In short: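 Male Sprague–Dawley rats (n = 3) dosed iv at 5 mg/kg as a PEG400 solution, alongside a 10 mg/kg oral arm. Half-life was derived from the iv profile.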

[17] = MRT in Sprague Dawley rat at 5 mg/kg, iv; assay type: ADME, organism-based; conditions: in vivo; in short: as §1
[18] = Volume of distribution at steady state in Sprague Dawley rat at 5 mg/kg, iv; assay type: ADME, organism-based; conditions: in vivo, read-out: Vdss; in short: as §1
[19] = Cmax in Beagle dog at 5 mg/kg, po; assay type: ADME, organism-based, Canis lupus familiaris; parameters: dose 5 mg/kg, route oral; conditions: in vivo
In short: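 Male Beagle dogs, n = 2, pretreated with pentagastrin. The po dose of 5 mg/kg was in 5% ethanol, 45% PEG400 and 50% 25 mM acetate buffer pH 4.0. The iv dose of 1 mg/kg was in 5:45:50 EtOH/PEG400/saline at 1 mL/kg.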

[20] = test system: Mus musculus; assay: Antitumor activity in compound-mediated tumor cured C57Bl/6 mouse allografted with mouse MC38 cells assessed as tumor growth following rechallenge with newly implanted mouse LL2 cells treated at 3.75 to 15 mg/kg, po qd for 28 days and cotreated with anti-PD1 at 10 mg/kg, ip every 4 days for 3 doses prior to LL2 cells rechallenge by digital caliper analysis; assay type: functional, organism-based
In short: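 Mice cured by oral dosing plus anti-PD-1 (10 mg/kg IP, every 4 days, three doses) were re-implanted with MC38 or LL2 cells. Tumor growth was compared with naive mice.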

[21] = Cardiovascular toxicity in rat assessed as valvulo-pathy at 1 mg/kg, po for 10 days; assay type: organism-based; conditions: in vivo, 240 h
In short: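 Exploratory toxicology studies of 10 days with daily oral dosing in rats and dogs. Cardiovascular findings, including valvulopathy and aortic pathology, were assessed.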

[22] = molecular target: Cytochrome P450 2C9 (Homo sapiens, UniProt P11712); assay: Induction of recombinant CYP2C9 (unknown origin) up to 24 microM; assay type: ADME; conditions: recombinant enzyme
[23] = molecular target: Cytochrome P450 2C19 (Homo sapiens, UniProt P33261); assay: Induction of recombinant CYP2C19 (unknown origin) up to 24 microM; assay type: ADME; conditions: recombinant enzyme
[24] = molecular target: T3, TGF-beta receptor type-1 (Mus musculus, UniProt Q64729); assay: Inhibition of TGFBR1 in mouse biochemical assay assessed as apparent inhibition constant; conditions: read-out: Ki(app)
T3 sequence (Q64729 whole entry): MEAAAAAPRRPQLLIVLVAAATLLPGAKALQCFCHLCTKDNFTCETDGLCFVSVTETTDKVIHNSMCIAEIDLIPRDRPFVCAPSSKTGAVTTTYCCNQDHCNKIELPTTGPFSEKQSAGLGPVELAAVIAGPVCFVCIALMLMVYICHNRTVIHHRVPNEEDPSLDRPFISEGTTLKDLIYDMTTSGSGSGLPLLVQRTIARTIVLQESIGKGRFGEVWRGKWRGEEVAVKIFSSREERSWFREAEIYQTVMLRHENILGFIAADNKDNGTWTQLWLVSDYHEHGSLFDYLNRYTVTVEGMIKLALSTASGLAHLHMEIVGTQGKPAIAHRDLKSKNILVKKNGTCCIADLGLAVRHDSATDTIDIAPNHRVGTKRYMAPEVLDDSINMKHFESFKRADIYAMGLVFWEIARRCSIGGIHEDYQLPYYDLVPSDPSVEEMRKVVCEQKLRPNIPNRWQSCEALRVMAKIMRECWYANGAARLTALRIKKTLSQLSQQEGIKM

Sequence of TGF-beta receptor type-2 (P37173 whole entry, the tested form may be a part): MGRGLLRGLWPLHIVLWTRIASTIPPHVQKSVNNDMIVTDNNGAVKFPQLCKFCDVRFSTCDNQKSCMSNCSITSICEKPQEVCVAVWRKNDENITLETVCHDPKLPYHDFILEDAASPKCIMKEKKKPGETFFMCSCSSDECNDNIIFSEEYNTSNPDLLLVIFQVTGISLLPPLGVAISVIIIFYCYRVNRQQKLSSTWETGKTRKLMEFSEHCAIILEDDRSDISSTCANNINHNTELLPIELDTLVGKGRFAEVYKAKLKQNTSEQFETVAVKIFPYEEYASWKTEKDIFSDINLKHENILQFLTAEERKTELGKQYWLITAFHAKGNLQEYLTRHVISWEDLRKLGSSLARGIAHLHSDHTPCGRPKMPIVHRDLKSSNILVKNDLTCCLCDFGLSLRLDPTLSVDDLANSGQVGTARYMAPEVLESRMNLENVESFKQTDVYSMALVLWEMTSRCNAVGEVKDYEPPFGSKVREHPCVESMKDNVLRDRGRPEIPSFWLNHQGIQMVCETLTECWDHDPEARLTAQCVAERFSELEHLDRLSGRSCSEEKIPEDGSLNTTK
Sequence of Cytochrome P450 2C19 (P33261 whole entry): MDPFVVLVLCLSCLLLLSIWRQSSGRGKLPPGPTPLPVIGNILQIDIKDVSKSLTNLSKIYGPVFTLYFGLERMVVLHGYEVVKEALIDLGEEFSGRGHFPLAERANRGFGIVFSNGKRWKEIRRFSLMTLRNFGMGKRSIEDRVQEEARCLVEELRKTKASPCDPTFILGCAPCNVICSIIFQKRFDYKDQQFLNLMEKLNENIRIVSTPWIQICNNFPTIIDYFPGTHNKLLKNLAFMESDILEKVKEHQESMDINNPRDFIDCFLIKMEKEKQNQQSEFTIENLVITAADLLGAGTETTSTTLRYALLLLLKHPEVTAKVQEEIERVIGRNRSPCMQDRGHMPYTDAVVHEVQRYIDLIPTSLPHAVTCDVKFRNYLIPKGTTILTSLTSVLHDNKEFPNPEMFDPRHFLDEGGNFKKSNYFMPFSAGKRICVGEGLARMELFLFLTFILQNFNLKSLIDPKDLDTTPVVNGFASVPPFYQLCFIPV
Sequence of Cytochrome P450 2C9 (P11712 whole entry): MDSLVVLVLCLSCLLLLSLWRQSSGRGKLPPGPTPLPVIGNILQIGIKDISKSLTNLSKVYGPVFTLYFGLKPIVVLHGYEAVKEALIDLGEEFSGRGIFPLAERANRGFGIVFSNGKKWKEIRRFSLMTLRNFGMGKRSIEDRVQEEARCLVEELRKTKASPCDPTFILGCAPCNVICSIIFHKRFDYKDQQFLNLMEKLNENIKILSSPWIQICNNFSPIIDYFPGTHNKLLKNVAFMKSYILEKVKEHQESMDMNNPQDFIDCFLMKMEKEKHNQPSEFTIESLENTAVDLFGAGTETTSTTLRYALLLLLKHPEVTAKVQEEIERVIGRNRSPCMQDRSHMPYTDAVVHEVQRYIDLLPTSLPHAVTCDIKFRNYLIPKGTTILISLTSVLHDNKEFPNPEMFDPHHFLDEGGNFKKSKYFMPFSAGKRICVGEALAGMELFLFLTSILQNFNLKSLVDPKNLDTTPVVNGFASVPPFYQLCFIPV

**Q.** With `N#Cc1cnc2ccc(-c3c(-c4ccc(F)c(Cl)c4)ncn3CCO)nn12` as the compound, how does the pIC50 [1] read?
**A.** < 4.82

**Q.** And the half-life [2]?
**A.** 0.383 h

**Q.** And the fraction unbound [3]?
**A.** 0.1

**Q.** What about the fraction unbound [4] of the same compound?
**A.** 0.13

**Q.** And the fraction unbound [5]?
**A.** 0.12

**Q.** And the Stability [6]?
**A.** 81%

**Q.** And the pIC50 [7]?
**A.** 6.64

**Q.** And the half-life [8]?
**A.** 0.833 h

**Q.** And the half-life [9]?
**A.** > 2 h

**Q.** And the half-life [10]?
**A.** > 2 h

**Q.** What about the half-life [11] of the same compound?
**A.** > 2 h

**Q.** And the half-life [12]?
**A.** 5.33 h

**Q.** And the half-life [13]?
**A.** 0.9 h

**Q.** And the pIC50 [14]?
**A.** < 4.70

**Q.** What about the AUC [15] of the same compound?
**A.** 39.6 µM·h

**Q.** And the half-life [16]?
**A.** 5.7 h

**Q.** What about the MRT [17] of the same compound?
**A.** 7.2 h

**Q.** And the Vd [18]?
**A.** 2.4 L/kg

**Q.** What about the Cmax [19] of the same compound?
**A.** 11.2 µM

**Q.** What about the Activity [20] of the same compound?
**A.** inactive

**Q.** What about the Activity [21] of the same compound?
**A.** Toxic

**Q.** What about the Activity [22] of the same compound?
**A.** Not Active

**Q.** And the Activity [23]?
**A.** Not Active

**Q.** And the pKi [24]?
**A.** 8.85
